The values below come from ChEMBL document CHEMBL1240422, “Design, synthesis and biological evaluation of 3,5-diaryl-isoxazoline/isoxazole-pyrrolobenzodiazepine conjugates as potential anticancer agents” (2010).

For orientation: GI50 means the concentration giving 50% growth inhibition. Low values mean greater sensitivity of the cells, high ones lower sensitivity of the cells.

In experiment [1] the test system is A-375. As to the kind of experiment: Cell cycle arrest in human A375 cells assessed as accumulation at G0/G1 phase at 4 uM after 24 hrs using propidium iodide staining by FACS. The class given is functional. The method, boiled down:
(§1)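 Treated A375 cells (24 h) were harvested with trypsin-EDTA and fixed in ice-cold 70% ethanol (4 °C, 30 min). After a PBS wash, they were incubated with 1 mg/mL RNase A (37 °C, 30 min) and stained with propidium iodide solution containing trisodium citrate and Triton X-100. DNA content was measured by flow cytometry on 20,000 events. Controls were DMSO-treated.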
(In general: Flow cytometry measures light scatter and fluorescence of single cells or particles in a stream.)

Experiment [2] relates to A-375. As to the kind of experiment: Cell cycle arrest in human A375 cells assessed as accumulation at S phase at 4 uM after 24 hrs using propidium iodide staining by FACS. The class given is functional. The method in brief: as §1
Experiment [3] concerns A-375. Put plainly: Cell cycle arrest in human A375 cells assessed as accumulation at G2/M phase at 4 uM after 24 hrs using propidium iodide staining by FACS. The experiment is classed as functional. The method, boiled down: as §1
In a further experiment the test system is SiHa. As to the kind of experiment: Anticancer activity against human SiHa cells after 48 hrs by SRB assay. The class given is functional. The method in brief: (§2)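 Cells grown in RPMI 1640 with 10% FBS and 2 mM L-glutamine, plated at densities set by doubling time, and preincubated 24 h at 37 °C, 5% CO2. Compounds were tested at four concentrations (0.1, 1, 10, 100) in triplicate wells with 48 h continuous exposure. Cells were fixed with cold TCA (10% final, 60 min, 4 °C) and stained with 0.4% SRB in 1% acetic acid (20 min, RT). Dye was eluted with 10 mM Trizma base and read at 540 nm (690 nm reference). Percent growth is relative to control wells, plate by plate.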
Background: Sulforhodamine B stains cellular protein and so reports cell mass.

Experiment [4] concerns A-375. Put plainly: Induction of apoptosis in human A375 cells assessed as increase in PPAR protein level at 4 uM after 24 hrs by Western blotting. The experiment is classed as functional, cell-based. The method in brief:
(§3)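 A375 cells were treated for 24 h and lysed in ice-cold RIPA buffer (1% NP-40, 0.5% deoxycholate, 0.1% SDS, protease inhibitors). Protein was quantified by Bradford assay, and 30 µg/lane was run on 12% SDS-PAGE and transferred to PVDF. Membranes were blocked 2 h at RT in TBST with 5% blocker, incubated with primary antibody overnight at 4 °C, then with HRP secondary (1:2000, 1 h, RT). Detection was by chemiluminescence, with β-actin as loading control.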
For orientation: Immunoblotting shows a protein as a band on a membrane.

Experiment [5] relates to A-375. As to the kind of experiment: Induction of apoptosis in human A375 cells assessed as increase in cytochromeC protein level at 4 uM after 24 hrs by Western blotting. The class given is functional, cell-based. The method, boiled down: (§4)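 A375 cells treated 24 h, then lysed in ice-cold RIPA buffer (1% NP-40, 0.5% deoxycholate, 0.1% SDS, protease inhibitors). Protein was quantified by Bradford, and 30 µg per lane run on 12% SDS-PAGE and transferred to PVDF. Blots were blocked 2 h at RT in TBST with 5% blocking powder, probed with primary antibody overnight at 4 °C, then HRP secondary (1:2000, 1 h RT), and read by chemiluminescence against β-actin loading control.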

In a further experiment the test system is A2780. As to the kind of experiment: Anticancer activity against human A2780 cells after 48 hrs by SRB assay. The experiment is classed as functional. The following applies: A2780, 48 h. The method in brief: (§5)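 Grown in RPMI 1640 with 10% FBS and 2 mM L-glutamine at 37 °C, 5% CO2. Seeded at densities set by doubling time, then preincubated 24 h. Continuous 48 h drug exposure at four concentrations (0.1, 1, 10, 100), triplicate wells. Fixed with cold TCA (final 10%) at 4 °C, 60 min. Stained with 0.4% SRB in 1% acetic acid, eluted with 10 mM Tris base, read at 540/690 nm. Percent growth versus control wells.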

The subject of experiment [6] is A-375. As to the kind of experiment: Induction of apoptosis in human A375 cells assessed as caspase3 activation at 4 uM after 24 hrs by fluorimetry. The class given is functional, cell-based. The method in brief:
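Caspase-3 activity was measured by a fluorometric assay on lysates of treated and untreated A375 cells.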

The subject of the next experiment is ZR-75-1. As to the kind of experiment: Anticancer activity against human ZR-75-1 cells after 48 hrs by SRB assay. The experiment is classed as functional. The following applies: ZR-75-1, 48 h. The method in brief: as §2
The test system of experiment [7] is A-375. As to the kind of experiment: Induction of apoptosis in human A375 cells assessed as reduction in CDK2 protein level at 4 uM after 24 hrs by Western blotting. The experiment is classed as functional, cell-based. The method, boiled down: as §3
Another experiment relates to KB. Put plainly: Anticancer activity against human KB cells after 48 hrs by SRB assay. The class given is functional. The method in brief: as §5
Experiment [8] has as its system A-375. Put plainly: Induction of apoptosis in human A375 cells assessed as increase in p53 protein level at 4 uM after 24 hrs by Western blotting. The class given is functional, cell-based. The method, boiled down: as §4
For experiment [9], the system named is A-375. As to the kind of experiment: Cytotoxicity against human A375 cells at 4 uM after 24 hrs […]. The experiment is classed as functional, cell-based.

The structures appear in SMILES notation. Active and inactive are the calls of the source. No cut-off for these calls is given here.

In the case of `COc1cc(C2=NOC(c3cc(OC)c(OC)c(OC)c3)C2)ccc1OCCCOc1cc2c(cc1OC)C(=O)N1CCC[C@H]1C=N2` (stereo partly specified), the Activity in the experiment with A-375 [1] is given as 98.5%; in the experiment on A-375 [2], 1.1%; in the experiment on A-375 [3] it was 0.4%. Further, the GI50 in the experiment on SiHa, in the experiment on A2780, in the experiment with ZR-75-1 and in the experiment on KB was under 100 nM throughout. Also, the result in the experiment on A-375 [4], with A-375 [5], with A-375 [6], in the experiment on A-375 [7] and with A-375 [8] was Active.

`COc1ccc(/C=C\c2cc(OC)c(OC)c(OC)c2)cc1O` [COMBRETASTATIN A4]: the values for the Activity with A-375 [1], in the experiment with A-375 [2] and in the experiment on A-375 [3] were 49.08%, 38.1% and 12.81%, respectively. For the same compound, in the experiment on A-375 [9], the result was Active.
